In ChEMBL document CHEMBL1914423, “New imidazo[2,1-b]thiazole derivatives: synthesis, in vitro anticancer evaluation, and in silico studies” (Eur J Med Chem, 2011):

Assays:
[1] = Antiproliferative activity against human A375P cells after 48 hrs by MTT assay; assay type: functional, cell-based
Outline: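 A375P cells in DMEM with 10% FBS at 37 °C, 5% CO2. Seeded at 5×10³ cells/well, held 24 h, then treated with 12-point 3-fold serial dilutions for 48 h. Viability by MTT reduction. IC50 values are means of triplicate experiments.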

CCRF-CEM = test: Anticancer activity against human CCRF-CEM cells assessed as cell growth at 10^-5 M after 48 hrs by SRB assay; assay type: functional; settings: read-out: Activity
Outline: (§1)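 NCI-60 single-dose screen at one concentration. Cells grown in RPMI 1640 with 5% FBS and 2 mM L-glutamine, plated at 5000–40,000 cells/well, and pre-incubated 24 h at 37 °C in 5% CO2 before DMSO-dissolved drug was added. Cells fixed with TCA, SRB-stained, absorbance read at 515 nm. Percent growth calculated against time-zero and untreated control plates.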

K562 = test: Anticancer activity against human K562 cells assessed as cell growth at 10^-5 M after 48 hrs by SRB assay; assay type: functional; settings: K562, 48 h, read-out: Activity; outline: as §1
RPMI-8226 = test: Anticancer activity against human RPMI8226 cells assessed as cell growth at 10^-5 M after 48 hrs by SRB assay; assay type: functional; settings: RPMI-8226, 48 h, read-out: Activity
SR = test: Anticancer activity against human SR cells assessed as cell growth at 10^-5 M after 48 hrs by SRB assay; assay type: functional; settings: read-out: Activity
Outline: (§2)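 NCI-60 single-dose screen: cells in RPMI 1640 with 5% FBS and 2 mM L-glutamine, plated at 5000–40,000 cells/well by doubling time, and preincubated 24 h at 37 °C. Compound given at one concentration from DMSO stock. Cells TCA-fixed and SRB-stained, absorbance at 515 nm. Percent growth relative to time-zero and untreated controls; inhibition % = 100 − growth %.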

HOP-92 = test: Anticancer activity against human HOP92 cells assessed as cell growth at 10^-5 M after 48 hrs by SRB assay; assay type: functional; settings: HOP-92, 48 h, read-out: Activity; outline: as §1
NCI-H226 = test: Anticancer activity against human NCI-H226 cells assessed as cell growth at 10^-5 M after 48 hrs by SRB assay; assay type: functional; settings: NCI-H226, 48 h, read-out: Activity
NCI-H322M = test: Anticancer activity against human NCI-H322M cells assessed as cell growth at 10^-5 M after 48 hrs by SRB assay; assay type: functional; settings: read-out: Activity
HCT-15 = test: Anticancer activity against human HCT15 cells assessed as cell growth at 10^-5 M after 48 hrs by SRB assay; assay type: functional; settings: HCT-15, 48 h, read-out: Activity; outline: as §1
HT-29 = test: Anticancer activity against human HT-29 cells assessed as cell growth at 10^-5 M after 48 hrs by SRB assay; assay type: functional; settings: HT-29, 48 h, read-out: Activity; outline: as §1
KM12 = test: Anticancer activity against human KM12 cells assessed as cell growth at 10^-5 M after 48 hrs by SRB assay; assay type: functional; settings: KM12, 48 h, read-out: Activity; outline: as §1
SW-620 = test: Anticancer activity against human SW620 cells assessed as cell growth at 10^-5 M after 48 hrs by SRB assay; assay type: functional; settings: SW-620, 48 h, read-out: Activity; outline: as §2
SF-268 = test: Anticancer activity against human SF268 cells assessed as cell growth at 10^-5 M after 48 hrs by SRB assay; assay type: functional; settings: SF-268, 48 h, read-out: Activity
SF-295 = test: Anticancer activity against human SF295 cells assessed as cell growth at 10^-5 M after 48 hrs by SRB assay; assay type: functional; settings: SF-295, 48 h, read-out: Activity
SNB-19 = test: Anticancer activity against human SNB19 cells assessed as cell growth at 10^-5 M after 48 hrs by SRB assay; assay type: functional; settings: SNB-19, 48 h, read-out: Activity
Malme-3M = test: Anticancer activity against human MALME-3M cells assessed as cell growth at 10^-5 M after 48 hrs by SRB assay; assay type: functional; settings: read-out: Activity; outline: as §1
MDA-MB-435 = test: Anticancer activity against human MDA-MB-435 cells assessed as cell growth at 10^-5 M after 48 hrs by SRB assay; assay type: functional; settings: MDA-MB-435, 48 h, read-out: Activity
SK-MEL-2 = test: Anticancer activity against human SK-MEL-2 cells assessed as cell growth at 10^-5 M after 48 hrs by SRB assay; assay type: functional; settings: SK-MEL-2, 48 h, read-out: Activity
SK-MEL-5 = test: Anticancer activity against human SK-MEL-5 cells assessed as cell growth at 10^-5 M after 48 hrs by SRB assay; assay type: functional; settings: SK-MEL-5, 48 h, read-out: Activity
UACC-257 = test: Anticancer activity against human UACC257 cells assessed as cell growth at 10^-5 M after 48 hrs by SRB assay; assay type: functional; settings: UACC-257, 48 h, read-out: Activity; outline: as §2
IGROV-1 = test: Anticancer activity against human IGROV1 cells assessed as cell growth at 10^-5 M after 48 hrs by SRB assay; assay type: functional; settings: IGROV-1, 48 h, read-out: Activity; outline: as §1
OVCAR-5 = test: Anticancer activity against human OVCAR5 cells assessed as cell growth at 10^-5 M after 48 hrs by SRB assay; assay type: functional; settings: OVCAR-5, 48 h, read-out: Activity
OVCAR-8 = test: Anticancer activity against human OVCAR8 cells assessed as cell growth at 10^-5 M after 48 hrs by SRB assay; assay type: functional; settings: OVCAR-8, 48 h, read-out: Activity
NCI/ADR-RES = test: Anticancer activity against human NCI/ADR-RES cells assessed as cell growth at 10^-5 M after 48 hrs by SRB assay; assay type: functional; settings: read-out: Activity
SK-OV-3 = test: Anticancer activity against human SKOV3 cells assessed as cell growth at 10^-5 M after 48 hrs by SRB assay; assay type: functional; settings: SK-OV-3, 48 h, read-out: Activity
786-0 = test: Anticancer activity against human 786-0 cells assessed as cell growth at 10^-5 M after 48 hrs by SRB assay; assay type: functional; settings: 786-0, 48 h, read-out: Activity; outline: as §1
A498 = test: Anticancer activity against human A498 cells assessed as cell growth at 10^-5 M after 48 hrs by SRB assay; assay type: functional; settings: A498, 48 h, read-out: Activity; outline: as §1
CAKI-1 = test: Anticancer activity against human Caki1 cells assessed as cell growth at 10^-5 M after 48 hrs by SRB assay; assay type: functional; settings: CAKI-1, 48 h, read-out: Activity; outline: as §1
UO-31 = test: Anticancer activity against human UO31 cells assessed as cell growth at 10^-5 M after 48 hrs by SRB assay; assay type: functional; settings: UO-31, 48 h, read-out: Activity; outline: as §2
PC-3 = test: Anticancer activity against human PC3 cells assessed as cell growth at 10^-5 M after 48 hrs by SRB assay; assay type: functional; settings: PC-3, 48 h, read-out: Activity
MCF7 = test: Anticancer activity against human MCF7 cells assessed as cell growth at 10^-5 M after 48 hrs by SRB assay; assay type: functional; settings: MCF7, 48 h, read-out: Activity; outline: as §1
T47D = test: Anticancer activity against human T47D cells assessed as cell growth at 10^-5 M after 48 hrs by SRB assay; assay type: functional; settings: read-out: Activity; outline: as §2

## COc1cccc(-c2nc3sccn3c2-c2ccnc(NCCNC(=O)Nc3ccccc3)n2)c1
[1]
  IC50: > 10 µM
CCRF-CEM
  growth at 10 µM: 44.4%
K562
  growth at 10 µM: 99.4%
RPMI-8226
  growth at 10 µM: 55.5%
SR
  growth at 10 µM: 93.1%
HOP-92
  growth at 10 µM: 70.9%
NCI-H226
  growth at 10 µM: 109%
NCI-H322M
  growth at 10 µM: 108%
HCT-15
  growth at 10 µM: 87.8%
HT-29
  growth at 10 µM: 87.5%
KM12
  growth at 10 µM: 92%
SW-620
  growth at 10 µM: 77.3%
SF-268
  growth at 10 µM: 103%
SF-295
  growth at 10 µM: 110%
SNB-19
  growth at 10 µM: 103%
Malme-3M
  growth at 10 µM: 112%
MDA-MB-435
  growth at 10 µM: 96.6%
SK-MEL-2
  growth at 10 µM: 99.9%
SK-MEL-5
  growth at 10 µM: 81.9%
UACC-257
  growth at 10 µM: 119%
IGROV-1
  growth at 10 µM: 97.9%
OVCAR-5
  growth at 10 µM: 126%
OVCAR-8
  growth at 10 µM: 74.7%
NCI/ADR-RES
  growth at 10 µM: 96.1%
SK-OV-3
  growth at 10 µM: 99%
786-0
  growth at 10 µM: 96.8%
A498
  growth at 10 µM: 103%
CAKI-1
  growth at 10 µM: 117%
UO-31
  growth at 10 µM: 76.1%
PC-3
  growth at 10 µM: 84.2%
MCF7
  growth at 10 µM: 96.2%
T47D
  growth at 10 µM: 82.5%

## COc1cccc(-c2nc3sccn3c2-c2ccnc(NCCNC(=O)Nc3cccc(C(F)(F)F)c3)n2)c1
[1]
  IC50: 5.3 µM
CCRF-CEM
  growth at 10 µM: 27%
K562
  growth at 10 µM: 39.9%
RPMI-8226
  growth at 10 µM: 20.4%
SR
  growth at 10 µM: 38.5%
HOP-92
  growth at 10 µM: 92.4%
NCI-H226
  growth at 10 µM: 94.9%
NCI-H322M
  growth at 10 µM: 81.3%
HCT-15
  growth at 10 µM: 45.9%
HT-29
  growth at 10 µM: 44.1%
KM12
  growth at 10 µM: 33.5%
SW-620
  growth at 10 µM: 88.9%
SF-268
  growth at 10 µM: 62.3%
SF-295
  growth at 10 µM: 37.7%
SNB-19
  growth at 10 µM: 74.8%
Malme-3M
  growth at 10 µM: 85.1%
MDA-MB-435
  growth at 10 µM: 21.5%
SK-MEL-2
  growth at 10 µM: 61.9%
SK-MEL-5
  growth at 10 µM: 51.5%
UACC-257
  growth at 10 µM: 69.5%
IGROV-1
  growth at 10 µM: 50.9%
OVCAR-5
  growth at 10 µM: 103%
OVCAR-8
  growth at 10 µM: 21.3%
NCI/ADR-RES
  growth at 10 µM: 27.2%
SK-OV-3
  growth at 10 µM: 78.6%
786-0
  growth at 10 µM: 65.6%
A498
  growth at 10 µM: 61.6%
CAKI-1
  growth at 10 µM: 40%
UO-31
  growth at 10 µM: 39.7%
PC-3
  growth at 10 µM: 32.9%
MCF7
  growth at 10 µM: 54.8%
T47D
  growth at 10 µM: 42.9%

## O=C(NCCNc1nccc(-c2c(-c3cccc(O)c3)nc3sccn23)n1)Nc1ccccc1
[1]
  IC50: > 10 µM
CCRF-CEM
  growth at 10 µM: 46%
K562
  growth at 10 µM: 70.6%
RPMI-8226
  growth at 10 µM: 58.3%
SR
  growth at 10 µM: 90.1%
HOP-92
  growth at 10 µM: 90.2%
NCI-H226
  growth at 10 µM: 105%
NCI-H322M
  growth at 10 µM: 113%
HCT-15
  growth at 10 µM: 92.7%
HT-29
  growth at 10 µM: 61.9%
KM12
  growth at 10 µM: 68.8%
SW-620
  growth at 10 µM: 63.3%
SF-268
  growth at 10 µM: 79.8%
SF-295
  growth at 10 µM: 99.5%
SNB-19
  growth at 10 µM: 108%
Malme-3M
  growth at 10 µM: 36.1%
MDA-MB-435
  growth at 10 µM: 31.1%
SK-MEL-2
  growth at 10 µM: 97.5%
SK-MEL-5
  growth at 10 µM: 69.3%
UACC-257
  growth at 10 µM: 46.2%
IGROV-1
  growth at 10 µM: 99.9%
OVCAR-5
  growth at 10 µM: 114%
OVCAR-8
  growth at 10 µM: 68.1%
NCI/ADR-RES
  growth at 10 µM: 101%
SK-OV-3
  growth at 10 µM: 92.3%
786-0
  growth at 10 µM: 100%
A498
  growth at 10 µM: 99.7%
CAKI-1
  growth at 10 µM: 111%
UO-31
  growth at 10 µM: 86.6%
PC-3
  growth at 10 µM: 86.6%
MCF7
  growth at 10 µM: 93.8%
T47D
  growth at 10 µM: 74.1%
